Measurements reported in ChEMBL document CHEMBL3864129, “Polybrominated Diphenyl Ethers: Structure Determination and Trends in Antibacterial Activity” (J Nat Prod, 2016).
In brackets after ≈: the same amount, converted by molar mass.

Legend:
Enterococcus faecium [1] = assay: Antimicrobial activity against Enterococcus […] ATCC 29212 by CLSI M07-A9 method; type: functional
Method in brief: (§1)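 Laboratory strains tested following CLSI guidelines. Each compound was run in duplicate in at least two independent experiments, and the MIC was recorded.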

Escherichia coli = assay: Antimicrobial activity against Escherichia coli ATCC 25922 by CLSI M07-A9 method; type: functional; method in brief: as §1
Staphylococcus aureus [2] = assay: Antimicrobial activity against Staphylococcus aureus ATCC 43300 by CLSI M07-A9 method; type: functional; method in brief: as §1
[3] = Cytotoxicity against African green monkey BSC1 cells assessed as decrease in cell viability after 24 hrs by MTT assay; type: toxicity, cell-based, Chlorocebus aethiops, BSC-1; settings: for IC50: bsc-1; for IC50 at 24 h: African green monkey (Chlorocebus aethiops), BSC1 cells
Staphylococcus aureus [4] = assay: Antimicrobial activity against Staphylococcus aureus ATCC 29213 by CLSI M07-A9 method; type: functional; method in brief: as §1
Enterococcus faecium [5] = assay: Antimicrobial activity against Enterococcus […] ATCC 51299 by CLSI M07-A9 method; type: functional; method in brief: as §1
Pseudomonas aeruginosa = assay: Antimicrobial activity against Pseudomonas aeruginosa ATCC 27853 by CLSI M07-A9 method; type: functional; method in brief: as §1
Candida albicans = assay: Antimicrobial activity against Candida albicans ATCC 28517 by CLSI M07-A9 method; type: functional; method in brief: as §1
[6] = Cytotoxicity against human HCT116 cells assessed as decrease in cell viability after 24 hrs by MTT assay; type: toxicity, cell-based, HCT-116

| Compound | MIC (Enterococcus faecium [1]) | MIC (Escherichia coli) | MIC (Staphylococcus aureus [2]) | IC50 [3] | MIC (Staphylococcus aureus [4]) | MIC (Enterococcus faecium [5]) | MIC (Pseudomonas aeruginosa) | MIC (Candida albicans) | IC50 at 24 h [3] | MNTC at 24 h [6] | Activity (Escherichia coli) |
| --- | --- | --- | --- | --- | --- | --- | --- | --- | --- | --- | --- |
| Oc1c(Br)c(Br)c(Br)c(Br)c1Oc1ccc(Br)cc1Br | 33 µg/mL (≈ 50 µM) | > 100 µg/mL | 0.8 µg/mL (≈ 1.21 µM) | 29 µg/mL (≈ 44 µM) | 1.6 µg/mL (≈ 2.43 µM) | 33 µg/mL (≈ 50 µM) | – | – | – | – | – |
| COc1c(Br)cc(Br)cc1Oc1cc(Br)c(Br)c(Br)c1OC | > 50 µg/mL | > 50 µg/mL | > 50 µg/mL | – | > 50 µg/mL | > 50 µg/mL | > 50 µg/mL | > 50 µg/mL | > 50 µg/mL | 50 µg/mL | – |
| COc1c(Br)cc(Br)cc1Oc1c(Br)cc(Br)c(Br)c1OC | – | > 50 µg/mL | > 50 µg/mL | > 50 µg/mL | > 50 µg/mL | – | > 50 µg/mL | > 50 µg/mL | – | 50 µg/mL | – |
| Oc1c(Oc2ccc(Br)cc2Br)cc(Br)c(Br)c1Br | 1.2 µg/mL (≈ 2.07 µM) | > 100 µg/mL | 0.4 µg/mL (≈ 0.689 µM) | 15 µg/mL (≈ 25.8 µM) | 3.7 µg/mL (≈ 6.37 µM) | 1.2 µg/mL (≈ 2.07 µM) | – | – | – | – | – |
| COc1c(Br)c(Br)c(O)c(Oc2cc(Br)cc(Br)c2O)c1Br | 3.1 µg/mL (≈ 4.95 µM) | > 50 µg/mL | 0.39 µg/mL (≈ 0.622 µM) | > 50 µg/mL | 0.78 µg/mL (≈ 1.24 µM) | 1.56 µg/mL (≈ 2.49 µM) | > 50 µg/mL | > 50 µg/mL | – | 50 µg/mL | – |
| Oc1cc(Br)cc(Br)c1Oc1ccc(Br)cc1Br | 1.2 µg/mL (≈ 2.39 µM) | 3.1 µg/mL (≈ 6.18 µM) | 0.08 µg/mL (≈ 0.159 µM) | 7 µg/mL (≈ 13.9 µM) | 0.042 µg/mL (≈ 0.0837 µM) | 1.2 µg/mL (≈ 2.39 µM) | > 50 µg/mL | > 50 µg/mL | – | – | – |
| Oc1c(Br)cc(Br)cc1Oc1c(O)c(Br)cc(Br)c1Br | 3.1 µg/mL (≈ 5.2 µM) | 100 µg/mL (≈ 168 µM) | 0.31 µg/mL (≈ 0.52 µM) | > 50 µg/mL | 1.6 µg/mL (≈ 2.68 µM) | 3.1 µg/mL (≈ 5.2 µM) | > 50 µg/mL | > 50 µg/mL | – | 50 µg/mL | – |
| Oc1c(Br)cc(Br)cc1Oc1c(Br)cc(Br)c(Br)c1O | 1.6 µg/mL (≈ 2.68 µM) | – | 0.16 µg/mL (≈ 0.268 µM) | > 50 µg/mL | 0.78 µg/mL (≈ 1.31 µM) | 0.78 µg/mL (≈ 1.31 µM) | > 50 µg/mL | > 50 µg/mL | – | 50 µg/mL | – |
| COc1c(Br)cc(Br)cc1Oc1c(Br)c(Br)cc(Br)c1OC | 50 µg/mL (≈ 80 µM) | > 50 µg/mL | > 50 µg/mL | – | > 50 µg/mL | > 50 µg/mL | > 50 µg/mL | > 50 µg/mL | > 50 µg/mL | 50 µg/mL | – |
| Oc1cc(Br)c(Br)c(Br)c1Oc1cc(Br)cc(Br)c1O | 0.39 µg/mL (≈ 0.654 µM) | 25 µg/mL (≈ 41.9 µM) | 0.078 µg/mL (≈ 0.131 µM) | > 50 µg/mL | 0.31 µg/mL (≈ 0.52 µM) | 0.39 µg/mL (≈ 0.654 µM) | – | > 50 µg/mL | – | 50 µg/mL | – |
| Oc1c(Br)cc(Br)cc1Oc1ccc(Br)cc1Br | 0.8 µg/mL (≈ 1.59 µM) | > 100 µg/mL | 0.19 µg/mL (≈ 0.379 µM) | 32 µg/mL (≈ 63.8 µM) | 0.78 µg/mL (≈ 1.55 µM) | 0.8 µg/mL (≈ 1.59 µM) | – | – | – | – | – |
| C[C@@H]1[C@H](O)[C@@H](C)/C=C/C=C/C=C/C=C/C=C/C=C/C=C/[C@H](O[C@@H]2O[C@H](C)[C@@H](O)[C@H](N)[C@@H]2O)C[C@@H]2O[C@](O)(C[C@@H](O)C[C@@H](O)[C@H](O)CC[C@@H](O)C[C@@H](O)CC(=O)O[C@H]1C)C[C@H](O)[C@H]2C(=O)O [AMPHOTERICIN B] | – | – | – | – | – | – | – | < 7.8 µg/mL | – | – | – |
| Oc1cc(Br)cc(Br)c1O | 12.5 µg/mL (≈ 46.7 µM) | > 100 µg/mL | > 50 µg/mL | > 50 µg/mL | 100 µg/mL (≈ 373 µM) | 25 µg/mL (≈ 93.3 µM) | > 50 µg/mL | > 50 µg/mL | – | 50 µg/mL | – |
| GENTAMICIN | – | – | – | – | – | – | 1 µg/mL | – | – | – | – |
| Oc1ccccc1Oc1ccccc1O | > 50 µg/mL | – | 50 µg/mL (≈ 247 µM) | – | 50 µg/mL (≈ 247 µM) | > 50 µg/mL | – | – | – | – | Non-Toxic |
| Oc1c(Br)cc(Br)cc1Oc1c(O)c(Br)c(Br)c(Br)c1Br | 0.78 µg/mL (≈ 1.15 µM) | – | 0.16 µg/mL (≈ 0.237 µM) | > 50 µg/mL | 0.39 µg/mL (≈ 0.577 µM) | 0.39 µg/mL (≈ 0.577 µM) | – | – | – | 50 µg/mL | – |
| Oc1cc(Br)c(Br)cc1Oc1ccc(Br)cc1Br | 0.4 µg/mL (≈ 0.797 µM) | 12.5 µg/mL (≈ 24.9 µM) | 0.015 µg/mL (≈ 0.0299 µM) | 8.8 µg/mL (≈ 17.5 µM) | 0.14 µg/mL (≈ 0.279 µM) | 0.4 µg/mL (≈ 0.797 µM) | – | – | – | – | – |
| COc1c(Br)cc(Br)cc1Oc1c(Br)c(OC)c(Br)c(Br)c1OC | 13 µg/mL (≈ 19.9 µM) | > 50 µg/mL | 3.1 µg/mL (≈ 4.73 µM) | > 50 µg/mL | 3.1 µg/mL (≈ 4.73 µM) | 13 µg/mL (≈ 19.9 µM) | > 50 µg/mL | > 50 µg/mL | – | 50 µg/mL | – |
| Oc1c(Br)cc(Br)cc1Oc1cc(Br)c(Br)c(Br)c1O | 1.6 µg/mL (≈ 2.68 µM) | – | 0.16 µg/mL (≈ 0.268 µM) | > 50 µg/mL | 0.31 µg/mL (≈ 0.52 µM) | 0.78 µg/mL (≈ 1.31 µM) | – | > 50 µg/mL | – | 50 µg/mL | – |
| COc1c(Br)cc(Br)cc1Oc1ccc(Br)cc1Br | 11 µg/mL (≈ 21.3 µM) | > 100 µg/mL | 0.4 µg/mL (≈ 0.775 µM) | 35 µg/mL (≈ 67.9 µM) | 3.7 µg/mL (≈ 7.17 µM) | 11 µg/mL (≈ 21.3 µM) | – | – | – | – | – |
| Cc1onc(-c2ccccc2)c1C(=O)N[C@@H]1C(=O)N2[C@@H]1SC(C)(C)[C@@H]2C(=O)O [OXACILLIN] | – | – | > 32 µg/mL | – | 0.13 µg/mL (≈ 0.324 µM) | 32 µg/mL (≈ 79.7 µM) | – | – | – | – | – |
| COc1cc(Br)c(Br)c(Br)c1Oc1cc(Br)cc(Br)c1OC | > 50 µg/mL | > 50 µg/mL | > 50 µg/mL | > 50 µg/mL | > 50 µg/mL | > 50 µg/mL | > 50 µg/mL | > 50 µg/mL | – | 50 µg/mL | – |
| Oc1cc(Br)cc(Br)c1Oc1cc(Br)cc(Br)c1O | 3.1 µg/mL (≈ 5.99 µM) | – | 1.25 µg/mL (≈ 2.41 µM) | > 50 µg/mL | 1.6 µg/mL (≈ 3.09 µM) | 1.6 µg/mL (≈ 3.09 µM) | > 50 µg/mL | > 50 µg/mL | – | 50 µg/mL | – |
